Screens (PubChem BioAssay)
KCNQ1 inh: blocks the human KCNQ1 potassium channel; P51787; CHO-K1 KCNQ1, FluxOR thallium flux fluorescence; hits give high values; B-score at 10 µM; hit rate 1.3% among 310,000; AID 2642;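 active = compounds whose thallium flux B-score, printed positive for inhibition, exceeds three library SD while starting fluorescence stays within three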;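 note: channel opened by potassium depolarization with thallium stimulus after 20 min compound exposure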
hERG protect: shields human hERG channel from block by proarrhythmic agents | Q12809 | CHO-hERG, FluxOR thallium flux, dofetilide IC70 present | activation (rescue from dofetilide block), less the hit threshold, % at 10 µM | hit rate 0.51% among 310,000 | AID 1511;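 active = activation above the mean of controls blocked by dofetilide plus 5 SD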;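 note: thallium influx through hERG after potassium depolarization seen as dye fluorescence rise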
Target sequence (Q12809 whole entry, looked up): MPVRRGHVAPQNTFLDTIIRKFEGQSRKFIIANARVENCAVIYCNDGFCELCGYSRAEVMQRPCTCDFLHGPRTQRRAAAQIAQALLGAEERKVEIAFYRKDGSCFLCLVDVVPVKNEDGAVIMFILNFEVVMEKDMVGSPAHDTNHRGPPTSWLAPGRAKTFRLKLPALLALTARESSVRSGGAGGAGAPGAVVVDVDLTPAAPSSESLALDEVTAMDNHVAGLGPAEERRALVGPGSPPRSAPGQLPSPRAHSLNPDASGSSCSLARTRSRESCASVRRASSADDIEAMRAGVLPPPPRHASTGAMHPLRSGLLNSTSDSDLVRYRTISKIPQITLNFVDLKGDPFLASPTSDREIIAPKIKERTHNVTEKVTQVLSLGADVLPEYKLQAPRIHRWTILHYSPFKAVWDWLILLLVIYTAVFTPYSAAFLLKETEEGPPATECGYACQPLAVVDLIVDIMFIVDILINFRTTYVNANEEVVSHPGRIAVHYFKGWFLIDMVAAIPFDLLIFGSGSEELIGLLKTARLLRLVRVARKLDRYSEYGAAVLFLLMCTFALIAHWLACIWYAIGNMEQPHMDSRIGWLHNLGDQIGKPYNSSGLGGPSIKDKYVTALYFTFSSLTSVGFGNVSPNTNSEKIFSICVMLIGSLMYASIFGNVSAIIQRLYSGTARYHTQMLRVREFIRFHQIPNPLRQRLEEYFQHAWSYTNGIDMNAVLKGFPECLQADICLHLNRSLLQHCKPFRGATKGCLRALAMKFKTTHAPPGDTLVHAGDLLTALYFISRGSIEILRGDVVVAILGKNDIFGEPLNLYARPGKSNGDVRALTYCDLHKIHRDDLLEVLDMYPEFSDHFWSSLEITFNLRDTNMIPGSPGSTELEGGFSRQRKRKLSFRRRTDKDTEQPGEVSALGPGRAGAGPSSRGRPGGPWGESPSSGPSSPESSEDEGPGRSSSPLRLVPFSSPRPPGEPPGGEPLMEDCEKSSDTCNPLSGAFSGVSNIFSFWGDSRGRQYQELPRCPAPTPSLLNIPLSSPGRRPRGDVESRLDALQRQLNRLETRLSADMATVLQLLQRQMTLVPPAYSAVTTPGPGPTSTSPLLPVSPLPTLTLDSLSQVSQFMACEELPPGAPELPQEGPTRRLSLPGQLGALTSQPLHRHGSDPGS
Cl transport mod: modulates chloride dependent transport by human KCC2 | B-score of Tl+ flux slope (higher = more flux/activation; lower = inhibition) at 10 µM | hit rate 2.2% among 190,000 | AID 1456 | KCC2 cells, thallium flux FluoZin-2 fluorescence;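 active = thallium flux slope and its plate-corrected score both differing from the plate sample mean at a set confidence after two filtering rounds, in either direction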;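 note: slope of fluorescence scaled to starting intensity during 10 to 20 s after thallium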
KCNQ1 act: potentiates or activates the human KCNQ1 potassium channel | AID 2648 | B-score at 10 µM | hit rate 0.35% among 310,000 | CHO-K1 KCNQ1, thallium flux FluxOR fluorescence; hits give high values;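 active = fluorescence ratio B-score, a plate-corrected score, at least three library SD, with initial intensity B-score within 5 SD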
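System: CHO-K1 cells stably expressing KCNQ1 / Medium: assay buffer for compound exposure, DMSO matched across wells / Reagent: thallium- and potassium-containing depolarizing buffer / Compound: one concentration, matched DMSO / Incubation: 20 min compound pretreatment at room temperature / Measured by: kinetic FluxOR fluorescence, 10 s baseline plus 110 s post-stimulus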
KCNK3 inh: human KCNK3 channel inhibition, primary screen | O14649 | CHO-KCNK3 thallium flux, FluxOR fluorescence; hits give low values | hit rate 0.84% among 340,000 | B-score at 10 µM | AID 602410;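 active = B-score under library mean minus 4 SD, starting fluorescence ratio at most library mean plus 5 SD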;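 note: more negative B-score means stronger inhibition of thallium flux through KCNK3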
KCNK9 block: blocks the human KCNK9 two-pore domain potassium channel; HEK293 KCNK9, FluxOR thallium flux fluorescence; hits give low values; Q9NPC2; hit rate 1.2% among 310,000; B-score at 10 µM;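 active = ratio B-score over 3 SD below the library mean, with starting fluorescence within 5 SD of its mean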;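 note: negative B-score means less thallium flux so channel inhibition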
KCC2 secondary: confirmation of human KCC2 transport modulators; shares compounds with Cl transport mod; HEK293-KCC2, thallium flux, FluoZin2 fluorescence; hits give high values; normalised thallium flux (F/F0 slope) at 10 µM; hit rate 15% among 3,700; AID 1713;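 active = thallium flux slope above the same plate's solvent-only control mean plus 3 SD; inconclusive = the two replicate wells disagree; inactive = no significant difference from solvent-only control wells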
KCC2 bumet counter: thallium flux persisting under bumetanide in KCC2 cells, counter-screen secondary assay. shares compounds with Cl transport mod. HEK293-KCC2 + bumetanide/ouabain, thallium flux FluoZin2; hits give high values. normalized thallium flux at 10 µM. hit rate 49% among 3,700. AID 1714;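 active = thallium entry rate above the same plate's blocked-transporter control wells by more than 3 SD; inconclusive = the two repeat wells disagree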;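 note: raw slope of fluorescence over initial fluorescence between 10 and 20 s after thallium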
KCC2 secondary2: confirmation of human KCC2 transport modulators; HEK293-KCC2, thallium flux FluoZin2 fluorescence; actives lie on both sides; F/F0 rise rate, 10–20 s post-thallium; hit rate 23% among 3,700; normalized thallium flux at 10 µM; shares compounds with Cl transport mod;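 active = thallium flux slope more than 3 SD above or below the plate's solvent-only control mean, mostly below; inconclusive = the two repeat wells disagreed; inactive = no significant shift from solvent-only controls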
HEK293 Tl flux: acts in parental HEK cells, KCC2 counter-screen | AID 1716 | hit rate 46% among 3,700 | thallium flux rate (normalised fluorescence) at 10 µM | shares compounds with Cl transport mod | HEK293 parental cells, thallium flux FluoZin2, ouabain; baseline-ratio fluorescence slope, 10–20 s after thallium;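 active = thallium flux rate significantly above the same plate's solvent-only control wells, beyond their mean plus 3 SD; inconclusive = the two replicate wells gave conflicting results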
KCC2 ouabain: KCC2 (human) modulation, ouabain retest | hit rate 48% among 3,700 | shares compounds with Cl transport mod | AID 1717 | raw Tl+ flux slope (below DMSO = inhibition, above = activation) at 10 µM | HEK293-KCC2, thallium flux FluoZin2 fluorescence; bidirectional: low = inhibitor, high = activator;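 active = thallium flux slope beyond 3 SD from same-plate DMSO control mean in most replicates, usually higher, sometimes lower; inconclusive = repeat tests gave conflicting results; inactive = no significant difference from controls in most replicates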;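 note: slope of initial-normalized fluorescence between seconds 10 and 20 after thallium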
HEK293 Tl flux2: acts in parental HEK cells, second KCC2 counter-screen. shares compounds with Cl transport mod. HEK293 parental, thallium flux FluoZin-2 fluorescence slope. thallium flux slope at 10 µM. hit rate 33% among 3,700;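 active = thallium flux slope above the same plate's solvent-control mean plus 3 SD in both duplicate wells; inconclusive = duplicate wells that disagreed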;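 note: run without ouabain in cells lacking the KCC2 cotransporter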
Of the large screens only hits and unclear results are named; the others gave an inactive call (follow-up assays come after a bar, where shown). This is a sample that favours compounds with a hit; in the whole collection about 4.1% have one here.

Cc1cccc(C(=O)Nc2ccc(C(=O)/C=C/c3cccnc3)cc2)c1	none
COc1ccc(/C=N/NC(=O)CN(Cc2ccccc2)S(=O)(=O)c2ccc3c(c2)OCCO3)cc1	none
CCSc1oc(-c2ccco2)nc1S(=O)(=O)c1ccccc1	Cl transport mod 6.5 | KCC2 secondary inactive | KCC2 bumet counter inactive | KCC2 secondary2 inactive | HEK293 Tl flux inactive | KCC2 ouabain inactive | HEK293 Tl flux2 inactive
COc1ccc(S(=O)(=O)N(CCC(=O)O)Cc2ccccc2)cc1	Cl transport mod -3.7 | KCC2 secondary inactive | KCC2 bumet counter inactive | KCC2 secondary2 0.022 | HEK293 Tl flux inactive | KCC2 ouabain 0.015 | HEK293 Tl flux2 inactive
Cc1cccc(C)c1Nc1nnc(SCC(=O)Nc2ncc(C(F)(F)F)cc2Cl)s1	Cl transport mod -6.5 | KCC2 secondary 0.0057 | KCC2 bumet counter inactive | KCC2 secondary2 0.025 | HEK293 Tl flux inconclusive | KCC2 ouabain 0.014 | HEK293 Tl flux2 inactive
OC(CN1CC=C(/C=C/c2ccc(Br)cc2)CC1)c1ccccc1 (configuration not stated)	none (no result: Cl transport mod)
CC(=O)c1[nH]c(C)c(C(=O)N2CCCC(Nc3cccc(F)c3)C2)c1C (configuration not stated)	none (no result: Cl transport mod)
Cc1nn(C)c(=O)n1N(C)c1ncc(C(F)(F)F)cc1Cl	none
O=C(NCc1cccnc1)c1ccc(COc2ccccc2Br)o1	Cl transport mod -4.7 | KCC2 secondary inactive | KCC2 bumet counter inactive | KCC2 secondary2 0.029 | HEK293 Tl flux inactive | KCC2 ouabain 0.014 | HEK293 Tl flux2 inactive
O=C(NCCCCc1ccccc1)C1CC(c2cccc(F)c2)=NO1 (configuration not stated)	Cl transport mod -2.7 | KCC2 secondary inactive | KCC2 bumet counter inactive | KCC2 secondary2 0.025 | HEK293 Tl flux inactive | KCC2 ouabain inactive | HEK293 Tl flux2 inactive
O=C(OCC(=O)N1CCN(C(=O)c2ccco2)CC1)c1sc2ccccc2c1Cl	Cl transport mod -4 | KCC2 secondary inactive | KCC2 bumet counter inconclusive | KCC2 secondary2 inconclusive | HEK293 Tl flux inactive | KCC2 ouabain inactive | HEK293 Tl flux2 inactive
O=C1C2CCCCC2C(=O)N1c1ccc(NC2CCN(Cc3ccccc3)CC2)c([N+](=O)[O-])c1 (configuration not stated)	Cl transport mod -8.54 | KCC2 secondary inactive | KCC2 bumet counter 0.00773 | KCC2 secondary2 0.0255 | HEK293 Tl flux inactive | KCC2 ouabain 0.014 | HEK293 Tl flux2 inactive
O=C(/C=C/c1cccc([N+](=O)[O-])c1)Nc1cccc(NC(=O)c2cccs2)c1	Cl transport mod -4.6 | KCC2 secondary inactive | KCC2 bumet counter inconclusive | KCC2 secondary2 0.0246 | HEK293 Tl flux inactive | KCC2 ouabain 0.0155 | HEK293 Tl flux2 inactive
CC1(C)Cc2c(sc(NC(=O)C(=O)N3CCCC3)c2C#N)CO1	none (no result: Cl transport mod)
CCSc1nc2ccccc2n1Cc1ccccc1F	none
CCN(CC)c1nc2c(c(=O)[nH]c(=O)n2C)n1CCOc1ccccc1	none (no result: Cl transport mod)
CC1CCN(C(=S)NC(=O)c2cccs2)CC1	hERG protect 15.9, Cl transport mod 55.5, KCNQ1 act 12 | KCC2 secondary 0.033 | KCC2 bumet counter 0.0831 | KCC2 secondary2 inconclusive | HEK293 Tl flux 0.0552 | KCC2 ouabain 0.069 | HEK293 Tl flux2 0.0185
CC[n+]1c(/C=C/Nc2ccccc2)oc2ccc(OC)cc21	none
Cc1ccc(-c2cc(Cc3ccccn3)c(=O)[nH]n2)cc1	none | KCC2 secondary inactive | KCC2 bumet counter 0.0086 | KCC2 secondary2 inactive | HEK293 Tl flux inactive | KCC2 ouabain inactive | HEK293 Tl flux2 inactive
Cc1ccc(S(=O)(=O)NC(=O)Nc2cc(C)ccc2F)cc1	Cl transport mod -10.9 | KCC2 secondary inactive | KCC2 bumet counter inconclusive | KCC2 secondary2 inactive | HEK293 Tl flux inconclusive | KCC2 ouabain inactive | HEK293 Tl flux2 inactive
CCC1(c2ccc(F)cc2)NC(=O)N(CC(=O)N2CCN(S(=O)(=O)c3ccc(C)cc3C)CC2)C1=O (configuration not stated)	none (no result: KCNQ1 inh, hERG protect, Cl transport mod, KCNQ1 act, KCNK9 block)
O=C(O)CC/C(=C\c1cccc(NC(=O)c2ccccc2Cl)c1)c1nc2ccccc2s1	Cl transport mod -2.3 | KCC2 secondary inactive | KCC2 bumet counter inactive | KCC2 secondary2 inconclusive | HEK293 Tl flux inactive | KCC2 ouabain inconclusive | HEK293 Tl flux2 inactive
O=C(NC(=S)Nc1cccc2cccnc12)c1cccs1	Cl transport mod 2.8 | KCC2 secondary inactive | KCC2 bumet counter 0.0096 | KCC2 secondary2 inactive | HEK293 Tl flux inconclusive | KCC2 ouabain inconclusive | HEK293 Tl flux2 inactive
CN1CCN(C(=O)c2ccc(CS(=O)(=O)c3c(Cl)cccc3Cl)o2)CC1	Cl transport mod -3.31 | KCC2 secondary inactive | KCC2 bumet counter inactive | KCC2 secondary2 inactive | HEK293 Tl flux inactive | KCC2 ouabain inactive | HEK293 Tl flux2 inactive
Cc1cnc(C(=O)Nc2ccc(C)c(S(=O)(=O)N3CCCCCC3)c2)cn1	none (no result: KCNQ1 inh, hERG protect, Cl transport mod, KCNQ1 act, KCNK9 block)
O=C(C[C@H]1C/C=C\CCC(=O)OC[C@H]2CCCN2C1=O)NCCO	none (no result: KCNQ1 inh, hERG protect, Cl transport mod, KCNQ1 act, KCNK9 block)
COc1ccc(N(C)S(=O)(=O)c2cccc(C(=O)OCC(=O)N(C)c3ccccc3)c2)cc1	none (no result: KCNQ1 inh, hERG protect, Cl transport mod, KCNQ1 act, KCNK9 block)
COc1ccc(O)c(C(=O)c2cc(C#N)c(=O)n(-c3ccc(Cl)cc3)c2)c1	none
O=C(Nc1c(C(=O)N2CCOCC2)oc2ccccc12)c1ccccc1Cl	none (no result: Cl transport mod)
O=c1c2ccccc2[nH]c(=S)n1CCN1CCc2ccccc2C1	Cl transport mod 57.6 | KCC2 secondary 0.0181 | KCC2 bumet counter 0.13 | KCC2 secondary2 inactive | HEK293 Tl flux 0.0364 | KCC2 ouabain 0.069 | HEK293 Tl flux2 0.0147
O=C(O)c1ccc(Cn2cc(C(F)(F)F)ccc2=O)cc1	none
